TAAR1 antag: human TAAR1 antagonism | Q96RJ0 | CHO RD-HGA16 TAAR1, Fluo-8 calcium fluorescence, antagonist | inhibition, % at 3 µM | 360,000 compounds, 1.5% hits;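 active = inhibition above a per-plate cutoff, the mean inhibition of test compounds on that plate plus 3 SD, cut at about 49% in these data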;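 also: 0% = DMSO plus EC80 beta-PEA response and 100% = DMSO alone without agonist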
Target sequence (Q96RJ0 whole entry, looked up): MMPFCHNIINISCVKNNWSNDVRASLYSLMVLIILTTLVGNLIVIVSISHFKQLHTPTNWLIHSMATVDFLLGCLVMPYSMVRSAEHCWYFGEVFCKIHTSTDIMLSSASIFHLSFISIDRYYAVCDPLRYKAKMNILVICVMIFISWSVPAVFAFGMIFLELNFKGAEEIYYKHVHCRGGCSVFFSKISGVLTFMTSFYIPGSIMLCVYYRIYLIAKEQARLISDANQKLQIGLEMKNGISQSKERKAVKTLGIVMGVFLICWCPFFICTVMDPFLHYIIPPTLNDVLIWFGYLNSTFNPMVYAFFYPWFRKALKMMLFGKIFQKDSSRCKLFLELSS
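Assay system: RD-HGA16 CHO cells with stable hTAAR1 and Gα16 / Reagent: EC80 β-phenethylamine stimulus / Doses: 3 µM, single point / Timing: dye loading 75 min at 37 °C, then 30 min room temperature / Measured by: Fluo-8 intracellular calcium dye fluorescence, real-time kinetic reads / Controls: vehicle wells and EC80 agonist wells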
V1aR counter: V1a receptor agonism, counter-screen for OXTR agonists; P37288; CHO-V1R cells, Fluo-8 calcium fluorescence, agonist mode; 0% DMSO, 100% 3 nM vasopressin; activation, % at 3 µM; 320,000 compounds, 0.25% hits;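 active = activation above the mean activation of all tested compounds plus 3 SD, per screening run, cut at about 20% in these data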;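 also: signal is peak over basal fluorescence ratio across a 100 second FLIPR read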
OXTR potentiator: potentiators of human oxytocin receptor. CHO-OTR cells, Fluo-8 calcium fluorescence, potentiator mode; 0% = oxytocin EC15, 100% = EC100. activation, % at 3 µM. AID 2445. 320,000 compounds, 0.061% hits. P30559;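 active = activation above that plate's cutoff, the mean activation of tested compounds plus 3 SD, cut at about 6.6% in these data, passing the limit was not always enough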;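 also: 100% uses oxytocin at 75 nM as the full agonist control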
Target sequence (P30559 whole entry, looked up): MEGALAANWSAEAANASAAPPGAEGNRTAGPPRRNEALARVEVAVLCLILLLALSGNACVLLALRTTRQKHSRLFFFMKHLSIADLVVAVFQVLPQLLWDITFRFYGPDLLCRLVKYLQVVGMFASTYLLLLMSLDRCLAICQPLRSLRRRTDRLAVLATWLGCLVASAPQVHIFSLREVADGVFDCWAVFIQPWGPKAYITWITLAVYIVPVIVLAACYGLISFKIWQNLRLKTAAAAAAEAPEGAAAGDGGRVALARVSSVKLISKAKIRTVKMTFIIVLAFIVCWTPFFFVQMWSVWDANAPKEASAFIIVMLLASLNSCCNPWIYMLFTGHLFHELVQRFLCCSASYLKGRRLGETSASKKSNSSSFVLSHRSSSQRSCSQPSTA
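assay system = CHO-OTR cells, human receptor | schedule = compound 6 min at room temperature before oxytocin, 100 s read | detection = Fluo-8 intracellular calcium fluorescence, ex 470-495, em 515-575 nm | evaluation = normalized max/min fluorescence ratio, % activation | control set = EC15 oxytocin alone as 0%, 75 nM oxytocin (EC100) as 100%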
OXTR agonist: agonists of human oxytocin receptor. P30559. activation, % at 3 µM. 320,000 compounds, 0.32% hits. AID 2435. CHO-OTR cells, Fluo-8 calcium fluorescence; normalized: DMSO 0%, oxytocin 100%;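 active = activation above the mean of all tested compounds plus 3 SD, cutoff set per screening run, cut at about 20% in these data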;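 also: peak over basal fluorescence ratio from a 100 s FLIPR kinetic read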
TAAR1 agonist: human TAAR1 agonism. Q96RJ0. CHO RD-HGA16 TAAR1, Fluo-8 calcium fluorescence; vehicle wells 0%, saturating PEA agonist 100%. activation, % at 3 µM. 360,000 compounds, 0.99% hits. AID 624467;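 active = activation above the mean activation of all test compounds in the run plus 3 SD, cut at about 38% in these data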
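System: CHO-derived RD-HGA16 cells with stable Gα16 and human TAAR1. Times: 17-24 h plating, Fluo-8 75 min 37 °C, 30 min RT. Measured by: calcium-sensitive Fluo-8 signal, excitation 470-495, emission 515-575 nm. Read-out basis: % activation relative to PEA EC100 response. Control set: DMSO and PEA EC100. Repeats: no replicates (n 1).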
nonsel antag count: nonselective antagonist in TAAR1 antagonist counter-screen | inhibition, % at 3 µM | 2,400 compounds, 77% hits | counterscreen cell line, calcium fluorescence, antagonist mode | shares compounds with TAAR1 antag; in the data active = inhibition above about 22%;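 also: CHO-Ga16 host cells stimulated with ATP at an EC80 level; 0% = agonist EC80 plus vehicle and 100% = vehicle without agonist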
TAAR1 antag conf: human TAAR1 antagonism, confirmed; shares compounds with TAAR1 antag; TAAR1-expressing cells, fluorescence antagonist read-out; inhibition, % at 3 µM; 2,400 compounds, 40% hits; AID 651785; in the data active = inhibition above about 49%;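 also: CHO-Ga16 host cells challenged with agonist PEA near its EC80; 0% = agonist at EC80 plus vehicle and 100% = vehicle with no agonist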
Ga16 nonsel ag: nonselective Ga16 agonism, counter-screen; shares compounds with TAAR1 antag; Ga16-expressing cells, calcium fluorescence, agonist counterscreen; activation, % at 3 µM; 2,400 compounds, 18% hits; in the data active = activation above about 12%;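 also: 0% = vehicle wells and 100% = saturating stimulus response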
TAAR1 ag count: counter-screen for human TAAR1 antagonists: TAAR1 agonists; shares compounds with TAAR1 antag; hTAAR1 cell line, fluorescence activation, agonist mode; activation, % at 3 µM; 2,400 compounds, 2% hits; AID 651955; in the data active = activation above about 37%;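 also: CHO cells stably expressing TAAR1 with calcium dye readout; 0% = DMSO vehicle and 100% = full agonist response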
* marks the source's active call; other numbers are inactive results; · = not tested or not shown. Compounds with a hit are over-represented: about 2.3% of the library has one in this group of screens.

SMILES | TAAR1 antag | V1aR counter | OXTR potentiator | OXTR agonist | TAAR1 agonist | nonsel antag count | TAAR1 antag conf | Ga16 nonsel ag | TAAR1 ag count
COc1ccc(C(=O)Nc2cccc(/C(C)=N/NC(=O)c3ccc([N+](=O)[O-])c(C)c3)c2)cc1OC | 60* | 0 | -7 | 0 | 21 | 44* | 66* | 12* | 10
Cc1ccccc1-n1nnnc1SCc1csc(-c2ccccc2)n1 | 70* | 2 | -21 | 0 | 16 | 28* | 43 | 7 | 7
Cc1nn(-c2ccccn2)c2c1-c1nc(N3CCOCC3)ncc1CC2 | 70* | 0 | -7 | -2 | 15 | 27* | 49* | 6 | 5
CCCc1cc(=O)oc2cc(OCC(=O)NCCc3c[nH]c4ccc(OC)cc34)ccc12 | 60* | 4 | -6 | 5 | 9 | 30* | 42 | 9 | 5
CN(c1ccc(C(=O)Nc2cccc(O)c2)cc1)S(=O)(=O)c1ccccc1 | 10 | 8 | -7 | 2 | 12 | · | · | · | ·
CC(C)Cn1c2c(c(=O)[nH]c1=O)C(C(F)(F)F)(C(F)(F)F)N=C(CCC1CCCCC1)N2 | 7 | 11 | -7 | 0 | 23 | · | · | · | ·
Cc1cccc(C(=O)OCC(=O)Nc2c(C)nn(-c3ccccc3)c2C)c1O | 27 | 2 | -9 | 0 | 7 | · | · | · | ·
COc1ccc([C@H]2CC(=O)C=C(c3ccc(CNC(=O)OC(C)(C)C)cc3)C2)cc1 | 83* | 7 | -11 | 9 | 19 | 47* | 68* | 12* | 8
Cc1ccc(C)c(N2CCN(C(=O)C34CC5CC(C3)CC(n3nnc(C)n3)(C5)C4)CC2)c1 | 59* | -2 | -15 | -3 | 7 | 35* | 43 | 7 | 5
C=CC[C@@H](CC(=O)N[C@H](CO)Cc1ccccc1)C(=O)N[C@H](COC(=O)[C@@H](CC=C)Cc1ccc(F)cc1)Cc1c[nH]c2ccccc12 | 86* | 3 | -10 | 3 | 28 | 38* | 51* | 5 | 15
CCCCCCSc1cccc(-c2nc3ccc(C)cn3c2NCc2ccccc2)c1 | 52* | 0 | -14 | -2 | 5 | 18 | 18 | 1 | 3
COC(=O)c1cc(Cl)cc2c(CCO)c[nH]c12 | -7 | 2 | 0 | 2 | 1 | · | · | · | ·
CCN(CC)S(=O)(=O)c1ccc(N2CCOCC2)c(NC(=O)c2cccc3ccccc23)c1 | 40 | 7 | -11 | 5 | 12 | · | · | · | ·
COc1cccc(-c2c(C(=O)N/N=C/c3ccncc3)nnn2-c2nonc2N)c1 | 3 | 4 | 0 | 2 | 16 | · | · | · | ·
COc1cc(/C=N/NC(=O)CSc2cc(C)c(Br)cc2C)ccc1O | 66* | 6 | -24 | 12 | 24 | 38* | 59* | 13* | 16
COc1ccc(-c2coc3c(C(=O)Nc4ccc(OC)nc4)cccc23)c(C)c1 | 28 | · | · | · | 1 | · | · | · | ·
CC(=O)Nc1ccc(S(=O)(=O)N(C)CC(=O)OCC(=O)NCc2ccco2)cc1 | 4 | 0 | -5 | 2 | 3 | · | · | · | ·
CC(C)n1nnnc1C1c2ccccc2C(=O)N1CCc1ccccc1F (stereo not given) | -15 | · | · | · | 26 | · | · | · | ·
COc1ccc(C)cc1NC(=O)CC1COc2ccccc2O1 (stereo not given) | 6 | 0 | -11 | -2 | -2 | · | · | · | ·
NC(=S)N/N=C/c1cccc(O)c1O | 16 | 0 | -6 | 0 | 4 | · | · | · | ·
CC1=C(C#N)S(=O)(=O)C(C#N)C(c2ccccc2)C1 (stereo not given) | -9 | 0 | -6 | 1 | 0 | · | · | · | ·
Cc1ccc(C(=O)N2CCC3(CC2)Oc2ccc(Cl)cc2C(=O)C32CC(c3cccnc3)=NO2)s1 (stereo not given) | 31 | 1 | -9 | 0 | 7 | · | · | · | ·
COc1ccccc1-c1cc(NC(C)=O)c2ncc(-c3cccc(C(F)(F)F)c3)n2c1 | 59* | · | · | · | 1 | 32* | 51* | 6 | 20
CN1CCN(c2nc3c(c(=O)n(C)c(=O)n3C)n2Cc2cccc3ccccc23)CC1 | -24 | 0 | -12 | -1 | 6 | · | · | · | ·
O=C(CN(c1ccccc1)S(=O)(=O)c1ccccc1)NCCSc1nc2ccccc2s1 | 71* | 0 | -4 | -1 | 14 | 36* | 62* | 8 | 6
SMILES | TAAR1 antag | V1aR counter | OXTR potentiator | OXTR agonist | TAAR1 agonist | nonsel antag count | TAAR1 antag conf | Ga16 nonsel ag | TAAR1 ag count
COc1ccc(C(=O)Nc2ccc(-c3cn4ccsc4n3)cc2)cc1S(=O)(=O)N1CCOCC1 | 62* | 0 | -2 | -1 | 17 | 25* | 49* | 6 | 4
COc1ccccc1-c1cccc(-c2nc(C(=O)Nc3nccs3)cc3c2[C@H](CCO)N(C(C)=O)C3)c1 | 71* | · | · | · | 7 | 30* | 51* | 7 | 5
CC(C)=CCC/C(C)=C/CN1C(=O)N(c2ccc(F)cc2)[C@H]2C[C@@H](c3ccccc3)[C@@H](C)[C@@H](C(=O)N3CCOCC3)C[C@H]21 | 65* | · | · | · | 2 | 35* | 59* | 1 | 1
Cc1nc2ccccc2c2oc(C(=O)NCC3COc4ccccc4O3)cc12 (stereo not given) | 54* | 8 | -8 | 7 | 4 | 35* | 42 | 9 | 8
CC1CCCC(C)N1S(=O)(=O)c1ccc(Cl)cc1 (stereo not given) | 5 | -2 | -6 | -3 | 1 | · | · | · | ·
OCCNc1nc(Nc2ccccc2)nc(Nc2ccccc2)n1 | -13 | 0 | -15 | -2 | 13 | · | · | · | ·
CC(C)CCN1CCN=C1Nc1ccccc1 | 108* | 0 | -9 | 1 | 15 | 2 | -6 | 0 | 0
NC(=O)C1CCCN(C(=O)CCc2nnc(C3(c4ccc(Cl)cc4)CCC3)o2)C1 (stereo not given) | -15 | 2 | -9 | 0 | -1 | · | · | · | ·
Cc1ccccc1OCC(=O)Nc1ccccc1C(=O)NC1CC1 | 57* | 0 | -9 | -2 | 10 | 24* | 40 | 6 | 2
O=C(Nc1cccc(-c2nc3ccccc3o2)c1)c1ccc(N2C(=O)C3C4C=CC(C4)C3C2=O)cc1 (stereo not given) | 63* | 2 | -21 | 2 | 21 | 39* | 58* | 11 | 9
COc1ccccc1N1CCN(Cc2nc(-c3ccc(F)cc3)oc2C)CC1 | 10 | 1 | -14 | 0 | 1 | · | · | · | ·
